# Rows were chosen to be rich in hits. Some 2.9% of all compounds tested hit in one or more screens of this group.
# UBC13 polyUb – blocks human UBC13 polyubiquitin chain formation. TR-FRET. inhibition, % at 20 µM. hit rate 0.47% among 330,000; in the data active = inhibition above about 45%, passing the limit was not always enough
# PfG6PD inh – PfG6PD (Plasmodium falciparum) enzyme inhibition. PfGluPho enzyme, NADPH resazurin-diaphorase fluorescence. inhibition, % at 20 µM. hit rate 0.78% among 350,000. AID 504690;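 active = inhibition reaching at least a set limit at 20 µM in the primary screen, cut at about 59% in these data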;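 also: 0% = DMSO wells with substrate and 100% = DMSO wells lacking glucose-6-phosphate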
# ZTA counter – blocks Epstein-Barr virus ZTA, an EBNA-1 counter-screen. P03206. ZTA-DNA binding, fluorescence polarization. inhibition, % at 11 µM. hit rate 0.15% among 320,000. AID 2234; in the data active = inhibition above about 33%
# Apaf1 inhib – inhibitors of human Apaf-1 apoptosome; inhibition, % at 20 µM; reconstituted apoptosome caspase-3 activity, DEVD-Rh110 fluorescence; hit rate 0.71% among 330,000; O14727; AID 489030; active = inhibition of at least 40% at 20 µM;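 also: plate controls were DMSO wells for no effect and DEVD-CHO caspase inhibitor wells for full effect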
# Target sequence (O14727 whole entry, looked up): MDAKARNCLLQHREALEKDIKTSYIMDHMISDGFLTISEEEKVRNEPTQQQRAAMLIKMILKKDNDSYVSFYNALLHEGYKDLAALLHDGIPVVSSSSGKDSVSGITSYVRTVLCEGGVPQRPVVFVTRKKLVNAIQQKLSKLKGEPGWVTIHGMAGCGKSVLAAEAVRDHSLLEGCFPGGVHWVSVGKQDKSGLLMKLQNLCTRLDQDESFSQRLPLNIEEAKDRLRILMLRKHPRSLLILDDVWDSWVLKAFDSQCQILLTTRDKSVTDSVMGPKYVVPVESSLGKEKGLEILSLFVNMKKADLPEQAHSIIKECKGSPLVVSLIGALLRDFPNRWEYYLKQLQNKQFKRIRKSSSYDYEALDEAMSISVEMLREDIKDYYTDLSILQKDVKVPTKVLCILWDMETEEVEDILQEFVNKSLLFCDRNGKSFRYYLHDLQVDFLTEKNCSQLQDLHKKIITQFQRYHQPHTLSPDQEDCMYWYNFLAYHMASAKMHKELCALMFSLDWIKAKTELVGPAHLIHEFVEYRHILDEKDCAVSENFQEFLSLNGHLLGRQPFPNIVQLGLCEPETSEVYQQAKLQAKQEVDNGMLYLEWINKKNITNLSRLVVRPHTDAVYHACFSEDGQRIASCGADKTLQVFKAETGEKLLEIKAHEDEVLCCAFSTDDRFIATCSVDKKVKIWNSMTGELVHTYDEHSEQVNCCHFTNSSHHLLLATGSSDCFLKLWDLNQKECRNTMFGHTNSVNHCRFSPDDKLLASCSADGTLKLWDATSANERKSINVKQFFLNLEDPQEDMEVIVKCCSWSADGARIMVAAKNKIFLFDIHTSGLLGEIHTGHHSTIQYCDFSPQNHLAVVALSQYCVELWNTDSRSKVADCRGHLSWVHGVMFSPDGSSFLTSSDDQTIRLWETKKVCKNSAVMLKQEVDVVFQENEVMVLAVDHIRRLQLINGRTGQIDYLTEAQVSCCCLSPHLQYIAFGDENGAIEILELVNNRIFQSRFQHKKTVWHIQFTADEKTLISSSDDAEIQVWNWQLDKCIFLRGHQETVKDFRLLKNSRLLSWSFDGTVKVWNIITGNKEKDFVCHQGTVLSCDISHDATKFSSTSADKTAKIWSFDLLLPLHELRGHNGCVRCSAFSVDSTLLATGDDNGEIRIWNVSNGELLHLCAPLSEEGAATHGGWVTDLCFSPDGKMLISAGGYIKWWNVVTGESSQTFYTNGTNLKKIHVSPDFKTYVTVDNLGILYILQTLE
#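 Material: cell-free apoptosome with Apaf-1, procaspase-3 and caspase-9; Buffer or medium: Hepes pH 7.5 with detergent and BSA; Reagent: cytochrome c trigger plus (Z-DEVD)2-Rh110 caspase-3 substrate; Times: compound with Apaf-1, dATP, procaspase-3 30 min, then 50 min reaction, room temperature; Technique: Rh110 fluorescence intensity.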
# EBNA-1 inh – blocks EBNA-1 binding to DNA. EBNA-1 DNA binding, fluorescence polarization. hit rate 0.34% among 300,000. AID 1950. inhibition, % at 14.8 µM; in the data active = inhibition above about 28%
# PfM18AAP inh-1 – PfM18AAP enzyme inhibition. hit rate 1.2% among 290,000. inhibition, % at 7.35 µM. recombinant PfM18AAP, H-Glu-NHMec fluorogenic cleavage;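 active = inhibition above the campaign mean inhibition over all tested compounds plus 3 SD, cut at about 28% in these data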;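 also: 0% = plate median of test compound wells and 100% = 2 mM ZnCl2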
# PfM18AAP inh-2 – confirmation of Plasmodium falciparum M18 aspartyl aminopeptidase inhibitors. hit rate 28% among 2,400. inhibition, % at 7.35 µM. shares compounds with PfM18AAP inh-1. AID 2170. recombinant PfM18AAP, H-Glu-NHMec fluorogenic cleavage;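 active = mean inhibition over replicate wells above the hit cutoff set for the earlier primary screen, cut at about 29% in these data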;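 also: 0% = median of test compound wells and 100% = 2 mM ZnCl2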
# CTSL1 confirm – counter-screen for PFM18AAP inhibitors: confirmation of human cathepsin L inhibitors | 2,400 tested, under 10 active | purified cathepsin L1, Z-Leu-Arg-MCA fluorescence | shares compounds with PfM18AAP inh-1 | AID 2178 | inhibition, % at 5.96 µM;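 active = average inhibition across replicates above the hit cutoff set in the earlier primary screen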;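 also: 0% = median of test compound wells and 100% = Z-Phe-Ala-diazomethylketone 1 µM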
# Numbers without * were called inactive; ? = inconclusive; · = no result given.
SMILES,UBC13 polyUb,PfG6PD inh,ZTA counter,Apaf1 inhib,EBNA-1 inh,PfM18AAP inh-1,PfM18AAP inh-2,CTSL1 confirm
CC1CCN(C(=O)Cn2c3ccc(F)cc3c3nc4n(c(=O)c32)CCCS4)CC1,-2,3,1,-6,7,7,·,·
O=C(/C(=N/N=C/c1ccc(O)c(O)c1)c1ccccc1)c1ccccc1,-27,-16,-7,9,-17,48*,30*,3
O=C(c1cnn(C(=O)COc2ccccc2F)c1)c1cc(F)ccc1O,14,-6,11,-21,8,43*,-15,-10
O=S(=O)(c1ccc(NC(=S)N2CCN(c3ccc(O)cc3)CC2)cc1)N1CCOCC1,-2,50,5,5,-11,34*,2,-5
O=C(NNc1ccccc1[N+](=O)[O-])Nc1ccc(F)cc1F,-1,5,10,-2,1,40*,27,-3
Cc1ccccc1NC(=O)NNC(=O)c1ccc2ccccc2c1O,2,-32,6,0,-6,34*,4,4
COc1cc(OC)c2c(c1O)OC(c1ccccc1)CC2=O (stereo unspecified),-11,27,8,-18,-9,49*,0,4
O=[N+]([O-])c1cccc(C(=Nc2ccccc2Cl)NO)c1,-2,20,-14,2,9,-2,·,·
Cc1cccc(C)c1OC(=O)c1ccccc1,·,12,·,·,·,·,·,·
O=C(COC(=O)Cc1ccc(S(=O)(=O)N2CCOCC2)s1)Nc1ccc([N+](=O)[O-])cc1,-7,3,-8,-9,·,·,·,·
CC(N=Cc1ccccc1O)c1ccccc1 (stereo unspecified),-5,-13,-6,-4,-7,0,·,·
O=c1c2ccccc2cnn1Cc1n[nH]c(=S)n1-c1ccccc1,6,39,-1,1,9,35*,18,4
Cc1ccsc1C(=O)OCC(=O)NC1CCCCC1C (stereo unspecified),8,12,-3,-3,·,·,·,·
O=C(Nc1ccc(Cl)cc1Cl)c1ccc2c(c1)OCCO2,1,15,0,-3,·,·,·,·
CCCc1cc(=O)[nH]c(=S)[nH]1,-12,-4,-24,7,-10,44*,-36,-6
CCCn1cnc2c(=S)nc(N)[nH]c21,11,53,1,-12,-1,57*,-20,3
O=S(=O)(NC1CCCCC1N1CCC(O)CC1)c1ccccc1 (stereo unspecified),2,-13,-4,-1,-9,-9,·,·
CC(=O)c1ccc(NC(=O)c2sc3nc(N4CCOCC4)c4c(c3c2N)CCCC4)cc1,?,41,-5,18,3,43*,4,4
Cc1ccccc1C(=O)Nc1sc2c(c1C(=O)O)CCC2,-4,8,6,11,-11,3,·,·
Cc1cc(-n2c(C)cc(C(=S)N3CCOCC3)c2C)ccc1Br,0,5,1,10,8,-5,·,·
CCN(CC)CCCNC(=O)c1csc(Nc2cccc3ccccc23)n1,4,17,-18,12,-7,15,·,·
O=C(Oc1ccc(C(=S)N2CCCCC2)cc1)c1ccccc1,6,-2,-18,13,-11,37*,5,2
O=C(Nc1nc(-c2ccccn2)cs1)Nc1ccc(F)cc1F,-16,57,1,20,8,48*,0,2
COc1ccc(/C=N\NC(=O)c2cc(O)c(O)c(O)c2)cc1COc1ccc(C(=O)OCC(C)C)cc1,-31,24,-3,26,0,32*,-7,-1
CCN1CCN(C(=S)c2ccc(Br)cc2)CC1,8,59,8,-18,-4,40*,6,1
SMILES,UBC13 polyUb,PfG6PD inh,ZTA counter,Apaf1 inhib,EBNA-1 inh,PfM18AAP inh-1,PfM18AAP inh-2,CTSL1 confirm
Cc1cccc(-n2c(CCn3nc(C)c([N+](=O)[O-])c3C)n[nH]c2=S)c1,-1,45,2,-9,0,18,·,·
CCOc1ccc(CNc2cccc(SC)c2)cc1,1,14,-2,10,1,6,·,·
Oc1ccc(/C=N/n2c(COc3ccccc3)n[nH]c2=S)c(O)c1,-9,41,-18,4,-21,33*,12,3
Cc1cc(=O)[nH]c(N/N=C/c2ccc(O)c(O)c2)n1,-9,-26,-8,5,-11,45*,21,8
CC1CCCCN1CCNC(=O)c1ccc2c(c1)N(Cc1ccccc1F)C(=O)c1ccccc1S2=O (stereo unspecified),5,5,-11,10,-5,5,·,·
COc1ccc2cc(Br)ccc2c1CC(=O)NC(C)(C)C,-20,-4,-13,13,0,0,·,·
Cn1c(N)c(S(=O)(=O)N2CCCC2)c(=O)n(C)c1=O,-8,10,-13,4,5,-12,·,·
COc1cc2nc(CSc3ncn[nH]3)[nH]c(=O)c2cc1OC,-8,2,0,-1,0,63*,66*,-4
O=C(NNc1ccccc1[N+](=O)[O-])Nc1cccc(Cl)c1,-1,36,1,-19,3,33*,31*,0
CCOC(=O)c1c(C)[nH]c(C)c1S(=O)(=O)N1CCN(c2ccc([N+](=O)[O-])cc2)CC1,-10,-2,8,14,2,-15,·,·
Cc1c(NC(=S)N/N=C/c2ccc(O)cc2)c(=O)n(-c2ccccc2)n1C,-5,-4,-8,4,11,35*,6,8
C[C@@H]1Cn2cnc(C(=O)NCC(=O)OC(C)(C)C)c2C(=O)N1,·,14,·,·,·,·,·,·
CC(C)(C)Cc1nnc(NC(=O)CSc2ccccc2)s1,-5,51,-5,15,6,40*,20,2
Cc1cc(C)c(-c2cc(C(=O)Nc3c(C)n(C)n(-c4ccccc4)c3=O)[nH]n2)c(O)c1,-3,-12,-6,-5,-3,41*,-17,4
NC(=S)NNC(=O)Nc1ccc(Cl)c(Cl)c1,2,31,-4,11,1,35*,14,2
O=C(/C=C/c1ccc(O)c(O)c1)NC(=O)c1ccccc1O,-16,-10,-2,-9,-3,77*,62*,-1
COc1cc(S(=O)(=O)NCC2(N3CCCCC3)CCCCC2)ccc1NC(C)=O,1,1,·,-9,·,·,·,·
CCn1ncc(Br)c1C(=O)Nc1cc(C)on1,4,2,·,1,·,-1,·,·
CCOc1ccc(NC(=O)c2sc3nc(N4CCOCC4)c4c(c3c2N)CCCC4)cc1,?,42,6,7,-2,43*,15,5
